# From ChEMBL document CHEMBL1165972, “Selective angiotensin II AT(2) receptor agonists with reduced CYP 450 inhibition” (Bioorg Med Chem, 2010)
# The source made the active and inactive calls. The rule behind the calls is not given here.
# What was measured:
# [1] = Displacement of [125I]angiotensin 2 from AT1 receptor in rat liver membrane after 2 hrs by gamma counting; format: cell membranes
# In short: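 Rat liver membranes (5 mg original tissue) were incubated with 0.03 nM [125I]Ang II and varied test-compound concentrations. Incubation was 2 h at 25 °C. Bound and free label were separated by filtration on PEI-soaked GF/B filters and bound label was gamma counted. Nonspecific binding was taken with 1 µM Ang II.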
# [2] = target: T1, Angiotensin type II receptor (Sus scrofa, UniProt Q2XUH7); test: Displacement of [125I]angiotensin 2 from AT2 receptor in pig uterus membrane after 1.5 hrs by gamma counting; format: cell membranes
# T1 sequence (Q2XUH7 whole entry): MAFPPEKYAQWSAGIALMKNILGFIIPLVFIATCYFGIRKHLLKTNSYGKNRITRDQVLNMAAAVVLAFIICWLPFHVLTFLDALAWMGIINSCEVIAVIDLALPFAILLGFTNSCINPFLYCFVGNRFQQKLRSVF
# [3] = target: T2, CYP2C9 (Homo sapiens, UniProt P11712); test: Inhibition of human recombinant CYP2C9 at 10 uM by spectrofluorimetry; format: ADME
# In short: (§1)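 Compounds were tested at 10 µM in duplicate in a spectrofluorometric assay, with 0.25% final methanol and 0.25% final acetonitrile. Fluorescence at t = 0 was subtracted from fluorescence after incubation. Signal was compared with solvent-vehicle controls, and percent of control activity was reported as percent inhibition.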
# [4] = target: T3, CYP3A4 (Homo sapiens, UniProt P08684); test: Inhibition of human recombinant CYP3A4 at 10 uM by spectrofluorimetry; format: ADME; in short: as §1
# [5] = target: T4, CYP2B6 (Homo sapiens, UniProt P20813); test: Inhibition of human recombinant CYP2B6 at 10 uM by spectrofluorimetry; format: ADME; in short: as §1
# T4 sequence (P20813 whole entry): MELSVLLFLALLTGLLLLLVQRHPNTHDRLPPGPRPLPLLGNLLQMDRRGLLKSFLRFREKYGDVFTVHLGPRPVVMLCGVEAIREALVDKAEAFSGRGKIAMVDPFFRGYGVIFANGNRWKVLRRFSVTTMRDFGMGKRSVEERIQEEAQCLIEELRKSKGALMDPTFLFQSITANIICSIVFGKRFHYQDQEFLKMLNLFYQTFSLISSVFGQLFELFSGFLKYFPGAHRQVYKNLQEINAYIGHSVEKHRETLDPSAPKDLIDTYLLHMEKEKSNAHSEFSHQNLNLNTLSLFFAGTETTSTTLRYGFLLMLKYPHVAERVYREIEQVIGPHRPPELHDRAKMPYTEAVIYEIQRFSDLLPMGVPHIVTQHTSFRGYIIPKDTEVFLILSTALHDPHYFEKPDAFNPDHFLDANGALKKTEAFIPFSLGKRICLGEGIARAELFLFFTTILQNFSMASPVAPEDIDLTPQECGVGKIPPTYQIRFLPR
# [6] = target: CYP2C19 (Homo sapiens, UniProt P33261); test: Inhibition of human recombinant CYP2C19 at 10 uM by spectrofluorimetry; format: ADME; in short: as §1
# [7] = target: CYP2E1 (Homo sapiens, UniProt P05181); test: Inhibition of human recombinant CYP2E1 at 10 uM by spectrofluorimetry; format: ADME; in short: as §1
# [8] = target: CYP3A5 (Homo sapiens, UniProt P20815); test: Inhibition of human recombinant CYP3A5 at 10 uM by spectrofluorimetry; format: ADME; in short: as §1
# [9] = system: NG108-15; test: Agonist activity at AT2 receptor in rat/mouse hybrid NG108-15 cells assessed as induction of neurite growth at 0.1 nM after 3 days by phase contrast microscopy; format: functional, cell-based
# In short: (§2)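 NG108-15 cells (passage 7–30) were grown in DMEM with 10% FBS, HAT and gentamycin at 37 °C in 7% CO2. Cells were stimulated once daily for three days, starting 24 h after plating. When used, PD123,319 (1 µM) was added 30 min before agonist. After 3 days, cells were scored from phase-contrast micrographs: positive meant at least one neurite longer than the cell body, expressed as % of total cells. At least 140 cells were counted in three independent experiments.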
# [10] = system: NG108-15; test: Agonist activity at AT2 receptor in rat/mouse hybrid NG108-15 cells assessed as induction of neurite growth at 0.1 nM after 3 days by phase contrast microscopy in presence of 1 uM AT2 receptor antagonist PD-123319; format: functional, cell-based; in short: as §2
# [11] = system: NG108-15; test: Cytotoxicity against rat/mouse hybrid NG108-15 cells up to 1 uM; format: cell-based
# In short: (§3)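 NG108-15 cells were cultured for three days with test compound at 1 pM to 1 µM. Cell death was then judged by phase-contrast microscopy.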
# [12] = system: NG108-15; test: Cytotoxicity against rat/mouse hybrid NG108-15 cells at 1 uM; format: cell-based; conditions: ng108-15, 1 µM; in short: as §3
# [13] = system: NG108-15; test: Agonist activity at AT2 receptor in rat/mouse hybrid NG108-15 cells assessed as induction of neurite growth at 100 nM after 3 days by phase contrast microscopy; format: functional, cell-based; conditions: 0.1 nM, in the assay text read “at 0.1 nM” for “at 100 nM”; in short: as §2
# [14] = target: T2, CYP2C9; test: Inhibition of CYP2C9 at 10 uM; format: ADME; in short: as §1
# [15] = target: T3, CYP3A4; test: Inhibition of CYP3A4 at 10 uM; format: ADME; in short: as §1
# [16] = target: T5, CYP1A2 (Homo sapiens, UniProt P05177); test: Inhibition of human recombinant CYP1A2 at 10 uM by spectrofluorimetry; format: ADME; in short: as §1
# T5 sequence (P05177 whole entry): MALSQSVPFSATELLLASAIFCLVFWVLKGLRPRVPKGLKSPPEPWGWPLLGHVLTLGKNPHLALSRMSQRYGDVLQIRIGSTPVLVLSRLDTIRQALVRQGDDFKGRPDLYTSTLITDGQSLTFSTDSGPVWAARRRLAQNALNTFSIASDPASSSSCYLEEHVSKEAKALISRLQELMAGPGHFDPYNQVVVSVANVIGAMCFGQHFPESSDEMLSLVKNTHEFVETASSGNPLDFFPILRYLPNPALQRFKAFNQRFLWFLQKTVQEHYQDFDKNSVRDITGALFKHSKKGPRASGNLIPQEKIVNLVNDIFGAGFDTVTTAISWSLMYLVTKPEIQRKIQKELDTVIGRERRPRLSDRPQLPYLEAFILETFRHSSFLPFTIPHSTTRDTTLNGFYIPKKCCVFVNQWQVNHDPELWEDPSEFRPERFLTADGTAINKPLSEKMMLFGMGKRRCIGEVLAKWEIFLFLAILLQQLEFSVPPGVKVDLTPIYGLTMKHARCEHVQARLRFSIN
# [17] = Displacement of [125I]angiotensin 2 from rat AT1 receptor expressed in african green monkey COS7 cells after 24 hrs; format: cell-based; conditions: cos-7
# T3 sequence (P08684 whole entry): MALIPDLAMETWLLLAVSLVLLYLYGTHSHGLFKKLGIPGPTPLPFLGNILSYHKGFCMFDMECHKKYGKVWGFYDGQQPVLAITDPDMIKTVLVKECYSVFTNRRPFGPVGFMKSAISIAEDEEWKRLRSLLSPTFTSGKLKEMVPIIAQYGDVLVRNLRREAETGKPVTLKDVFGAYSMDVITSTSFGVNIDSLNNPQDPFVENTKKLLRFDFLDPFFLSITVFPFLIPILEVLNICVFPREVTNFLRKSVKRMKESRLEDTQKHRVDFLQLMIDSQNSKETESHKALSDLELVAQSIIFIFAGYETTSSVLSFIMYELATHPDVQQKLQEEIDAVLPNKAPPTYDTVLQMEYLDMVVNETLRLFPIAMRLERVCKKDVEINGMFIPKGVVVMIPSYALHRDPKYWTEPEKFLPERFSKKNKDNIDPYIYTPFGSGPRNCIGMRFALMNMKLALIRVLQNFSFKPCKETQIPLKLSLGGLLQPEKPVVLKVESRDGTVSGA
# Chain of CYP3A5 (P20815 whole entry): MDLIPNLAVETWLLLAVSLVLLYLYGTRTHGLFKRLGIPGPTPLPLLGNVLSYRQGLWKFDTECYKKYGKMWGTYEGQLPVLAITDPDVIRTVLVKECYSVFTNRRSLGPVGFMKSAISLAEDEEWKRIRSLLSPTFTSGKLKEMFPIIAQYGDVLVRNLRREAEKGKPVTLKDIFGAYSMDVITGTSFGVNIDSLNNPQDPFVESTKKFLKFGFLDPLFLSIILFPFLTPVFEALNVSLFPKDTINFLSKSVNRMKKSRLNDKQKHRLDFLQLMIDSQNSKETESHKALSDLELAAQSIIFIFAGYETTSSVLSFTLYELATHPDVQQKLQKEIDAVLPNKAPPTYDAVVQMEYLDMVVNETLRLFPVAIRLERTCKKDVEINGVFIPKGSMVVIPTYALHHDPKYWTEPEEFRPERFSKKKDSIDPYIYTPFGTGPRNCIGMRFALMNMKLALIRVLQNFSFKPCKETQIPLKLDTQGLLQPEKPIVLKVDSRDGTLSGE
# T2 sequence (P11712 whole entry): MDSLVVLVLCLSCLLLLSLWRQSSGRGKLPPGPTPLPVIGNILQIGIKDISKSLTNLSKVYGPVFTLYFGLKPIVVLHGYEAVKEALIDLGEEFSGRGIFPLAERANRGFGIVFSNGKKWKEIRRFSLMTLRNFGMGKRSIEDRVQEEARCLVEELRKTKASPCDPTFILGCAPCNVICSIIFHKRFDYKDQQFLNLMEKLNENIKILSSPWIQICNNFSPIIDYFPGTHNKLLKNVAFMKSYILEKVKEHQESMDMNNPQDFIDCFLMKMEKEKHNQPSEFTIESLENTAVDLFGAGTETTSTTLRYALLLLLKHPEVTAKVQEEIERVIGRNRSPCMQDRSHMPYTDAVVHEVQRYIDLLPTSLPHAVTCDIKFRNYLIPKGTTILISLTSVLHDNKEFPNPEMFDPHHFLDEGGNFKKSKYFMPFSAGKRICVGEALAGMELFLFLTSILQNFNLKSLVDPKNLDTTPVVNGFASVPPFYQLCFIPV
# Chain of CYP2C19 (P33261 whole entry): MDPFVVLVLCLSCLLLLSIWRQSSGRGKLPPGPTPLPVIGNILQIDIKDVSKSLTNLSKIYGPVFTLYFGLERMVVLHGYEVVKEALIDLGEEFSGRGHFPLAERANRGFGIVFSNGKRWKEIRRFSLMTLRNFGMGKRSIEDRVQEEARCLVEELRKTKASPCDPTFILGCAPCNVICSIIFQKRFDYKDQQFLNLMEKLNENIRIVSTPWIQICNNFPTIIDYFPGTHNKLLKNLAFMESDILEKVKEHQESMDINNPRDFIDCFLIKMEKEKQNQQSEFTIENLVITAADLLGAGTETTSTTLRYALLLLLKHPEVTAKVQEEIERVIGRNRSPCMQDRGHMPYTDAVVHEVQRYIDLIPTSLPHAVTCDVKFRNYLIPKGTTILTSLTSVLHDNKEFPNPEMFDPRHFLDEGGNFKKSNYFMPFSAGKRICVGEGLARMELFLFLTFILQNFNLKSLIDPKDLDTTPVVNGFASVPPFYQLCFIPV
# Chain of CYP2E1 (P05181 whole entry): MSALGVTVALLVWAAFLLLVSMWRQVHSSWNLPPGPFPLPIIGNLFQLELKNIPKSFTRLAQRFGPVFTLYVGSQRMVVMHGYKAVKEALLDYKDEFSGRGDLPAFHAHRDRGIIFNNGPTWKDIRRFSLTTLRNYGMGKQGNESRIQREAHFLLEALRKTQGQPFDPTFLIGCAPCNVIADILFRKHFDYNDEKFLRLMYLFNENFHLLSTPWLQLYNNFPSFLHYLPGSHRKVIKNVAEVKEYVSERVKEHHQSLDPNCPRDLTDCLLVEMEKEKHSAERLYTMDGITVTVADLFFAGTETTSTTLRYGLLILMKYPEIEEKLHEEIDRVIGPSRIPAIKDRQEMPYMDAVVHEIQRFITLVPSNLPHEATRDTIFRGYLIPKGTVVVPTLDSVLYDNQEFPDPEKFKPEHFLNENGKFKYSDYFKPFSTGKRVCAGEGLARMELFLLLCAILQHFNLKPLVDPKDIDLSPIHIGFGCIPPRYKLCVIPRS
Ki [1],Ki [2],inhibition at 10 µM [3],inhibition at 10 µM [4],SMILES,also measured
> 10000 nM,16.1 nM,71%,51%,CCCCOC(=O)NS(=O)(=O)c1sc(CC(C)C)cc1-c1ccc(CN2CCC(=O)CC2)cc1,
> 10000 nM,108 nM,,,CCCCOC(=O)NS(=O)(=O)c1sc(CC(C)C)cc1-c1ccc(Cn2cnccc2=O)cc1,
> 10000 nM,16.5 nM,24%,20%,CCCCOC(=O)NS(=O)(=O)c1sc(CC(C)C)cc1-c1ccc(CN2CCN(C)C2=O)cc1,
> 10000 nM,328 nM,,,CCCCOC(=O)NS(=O)(=O)c1sc(CC(C)C)cc1-c1ccc(Cc2nnc(C(F)(F)F)o2)cc1,
> 10000 nM,3.5 nM,24%,28%,CCCCOC(=O)NS(=O)(=O)c1sc(CC(C)C)cc1-c1ccc(CN2CCCC2=O)cc1,inhibition at 10 µM [5]: 33%; inhibition at 10 µM [6]: 25%; inhibition at 10 µM [7]: 5%; inhibition at 10 µM [8]: 25%; Activity [9]: Active; Activity [10]: inactive; Activity [11]: Non-toxic; Activity [12]: Toxic; Activity [13]: Active
> 10000 nM,175 nM,,,CCCCOC(=O)NS(=O)(=O)c1sc(CC(C)C)cc1-c1ccc(Cc2ccsc2)cc1,
> 10000 nM,18.6 nM,92%,16%,CCCCOC(=O)NS(=O)(=O)c1sc(CC(C)C)cc1-c1ccc(C(=O)c2nccs2)cc1,
> 10000 nM,9.5 nM,56%,33%,CCCCOC(=O)NS(=O)(=O)c1sc(CC(C)C)cc1-c1ccc(Cn2ccc(C(F)(F)F)n2)cc1,
> 10000 nM,18.8 nM,,,CCCCOC(=O)NS(=O)(=O)c1sc(CC(C)C)cc1-c1ccc(C(=O)c2cccs2)cc1,
> 10000 nM,280 nM,,,CCCCOC(=O)NS(=O)(=O)c1sc(CC(C)C)cc1-c1ccc(CN2CCSC2)cc1,
> 10000 nM,49 nM,,,CCCCOC(=O)NS(=O)(=O)c1sc(CC(C)C)cc1-c1ccc(Cn2cnnn2)cc1,
> 10000 nM,16 nM,,,CCCCOC(=O)NS(=O)(=O)c1sc(CC(C)C)cc1-c1ccc(Cn2ncnn2)cc1,
> 10000 nM,17.6 nM,37%,44%,CCCCOC(=O)NS(=O)(=O)c1sc(CC(C)C)cc1-c1ccc(Cn2cnc(C)c2)cc1,
> 10000 nM,,94%,82%,CCCCOC(=O)NS(=O)(=O)c1sc(CC(C)C)cc1-c1ccc(Cn2ccnc2)cc1 [BULOXIBUTID],inhibition at 10 µM [14]: 94%; inhibition at 10 µM [15]: 82%; inhibition at 10 µM [16]: 63%; inhibition at 10 µM [5]: 40%; inhibition at 10 µM [6]: 67%
> 10000 nM,3.6 nM,38%,20%,CCCCOC(=O)NS(=O)(=O)c1sc(CC(C)C)cc1-c1ccc(CN2C(=O)N(C)C(C)(C)C2=O)cc1,
> 10000 nM,3.2 nM,86%,70%,CCCCOC(=O)NS(=O)(=O)c1sc(CC(C)C)cc1-c1ccc(Cc2nccs2)cc1,
> 10000 nM,7.3 nM,31%,71%,CCCCOC(=O)NS(=O)(=O)c1sc(CC(C)C)cc1-c1ccc(Cn2cnc(C(F)(F)F)c2)cc1,
> 10000 nM,> 10000 nM,,,CCCCOC(=O)NS(=O)(=O)c1sc(CC(C)C)cc1-c1ccc(CN2C(=O)CCC2=O)cc1,
> 10000 nM,3.4 nM,,,CCCCOC(=O)NS(=O)(=O)c1sc(CC(C)C)cc1-c1ccc(C(=O)c2ccnn2C)cc1,
> 10000 nM,,,,Cc1cc(Cn2cnc3c2C[C@@H](C(=O)O)N(C(=O)C(c2ccccc2)c2ccccc2)C3)ccc1N(C)C,
> 10000 nM,280 nM,,,CCCCOC(=O)NS(=O)(=O)c1sc(CC(C)C)cc1-c1ccc(CN2CCOCC2)cc1,
> 10000 nM,2.9 nM,38%,14%,CCCCOC(=O)NS(=O)(=O)c1sc(CC(C)C)cc1-c1ccc(C(=O)c2nccn2C)cc1,inhibition at 10 µM [6]: 6%; inhibition at 10 µM [8]: 17%
> 10000 nM,68.6 nM,40%,25%,CCCCOC(=O)NS(=O)(=O)c1sc(CC(C)C)cc1-c1ccc(CN2C(=O)CN(C)C2=O)cc1,
> 10000 nM,2.3 nM,23%,16%,CCCCOC(=O)NS(=O)(=O)c1sc(CC(C)C)cc1-c1ccc(Cn2cccn2)cc1,inhibition at 10 µM [5]: 29%; inhibition at 10 µM [6]: 12%; inhibition at 10 µM [8]: 20%
,,,,CCCCOC(=O)NS(=O)(=O)c1sc(CC(C)C)cc1-c1ccc(Cn2c(CC)nc3c(C)cc(C)nc32)cc1,IC50 [17]: 1.1 nM
12.1 nM,,,,CCCCc1nc(Cl)c(CO)n1Cc1ccc(-c2ccccc2-c2nnn[nH]2)cc1 [LOSARTAN],
> 10000 nM,3.9 nM,83%,57%,CCCCOC(=O)NS(=O)(=O)c1sc(CC(C)C)cc1-c1ccc(Cc2ncco2)cc1,
> 10000 nM,13.8 nM,75%,36%,CCCCOC(=O)NS(=O)(=O)c1sc(CC(C)C)cc1-c1ccc(C(=O)c2ncco2)cc1,
